Source: ChEMBL document CHEMBL2331484, “Synthesis and biological evaluation of scopoletin derivatives” (Bioorg Med Chem, 2013)
The source made the active and inactive calls. No cut-off for these calls is given here.

How the values were obtained:
[1] = test system: HUVEC; experiment: Antiproliferative activity against HUVEC assessed as growth inhibition rate at 100 uM after 24 hrs by MTT assay; type: functional; details: Homo sapiens, read-out: GI
In short: (§1)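 HUVECs (passages 3–5, primary cord isolates) seeded at 1 × 10⁴ cells/well. Medium replaced with M199 containing 1% FBS plus compound. Viability read by MTT after 24 h. Percent inhibition was calculated from A570 minus A630 of treated versus control wells, and IC50 determined. Triplicate experiments, means ± SEM.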

[2] = test system: HUVEC; experiment: Antiproliferative activity against HUVEC assessed as growth inhibition rate at 10 uM after 24 hrs by MTT assay; type: functional; details: Homo sapiens, read-out: GI; in short: as §1
[3] = test system: HUVEC; experiment: Effect on total p38 MAPK level in VEGF-stimulated HUVEC pretreated at 10 to 50 umol/L for 30 mins before VEGF addition by Western blot analysis; type: functional, cell-based; details: Homo sapiens
[4] = test system: HUVEC; experiment: Effect on total src level in VEGF-stimulated HUVEC pretreated at 10 to 50 umol/L for 30 mins before VEGF addition by Western blot analysis; type: functional, cell-based; details: Homo sapiens
[5] = test system: HUVEC; experiment: Effect on total ERK1/2 level in VEGF-stimulated HUVEC pretreated at 10 to 50 umol/L for 30 mins before VEGF addition by Western blot analysis; type: functional, cell-based; details: Homo sapiens
[6] = test system: HUVEC; experiment: Effect on total akt level in VEGF-stimulated HUVEC pretreated at 10 to 50 umol/L for 30 mins before VEGF addition by Western blot analysis; type: functional, cell-based; details: Homo sapiens
[7] = molecular target: MAP kinase p38 (Homo sapiens) (UniProt O15264+Q15759+Q16539+P53778); experiment: Inhibition of VEGF receptor signaling in VEGF-stimulated HUVEC assessed a effect on p38 MAPK phosphorylation pretreated at 10 to 50 umol/L for 30 mins before VEGF addition by Western blot analysis; type: protein assay
[8] = Inhibition of VEGF receptor signaling in VEGF-stimulated HUVEC assessed a effect on src phosphorylation pretreated at 10 to 50 umol/L for 30 mins before VEGF addition by Western blot analysis; type: cell-based; details: Homo sapiens
[9] = Inhibition of VEGF receptor signaling in HUVEC assessed a inhibition of VEGF-induced Akt phosphorylation pretreated at 10 to 50 umol/L for 30 mins before VEGF addition by Western blot analysis; type: cell-based; details: Homo sapiens
[10] = test system: PANC-1; experiment: Inhibition of MMP-2 protein expression in human PANC1 cells at 10 to 50 umol/L after 24 hrs by SDS-PAGE analysis; type: functional, cell-based
In short: (§2)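 Gelatin zymography of culture medium from equal numbers of PANC-1 cells exposed to compound for 24 h. Samples run non-reduced and unboiled on 10% polyacrylamide with 1 mg/mL gelatin. Gel washed in 2.5% Triton X-100 buffer, digested 14 h at 37 °C in Tris–HCl/CaCl2/ZnCl2 buffer pH 7.6, then Coomassie-stained. Clear bands imaged.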

[11] = Inhibition of VEGF receptor signaling in HUVEC assessed a inhibition of VEGF-induced ERK1/2 phosphorylation pretreated at 10 to 50 umol/L for 30 mins before VEGF addition by Western blot analysis; type: cell-based; details: Homo sapiens
[12] = test system: PANC-1; experiment: Inhibition of MMP-9 protein expression in human PANC1 cells at 10 to 50 umol/L after 24 hrs by SDS-PAGE analysis; type: functional, cell-based; in short: as §2
[13] = species on record: Gallus gallus; experiment: Antiangiogenic activity in chicken embryo chorioallantoic membrane model assessed as inhibition of new blood vessel formation at 10 nmol/egg after 48 hrs by microscopy; type: functional, tissue-based
In short: (§3)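 Fertilized chicken eggs incubated seven days at 37.5 °C, ~55% humidity, and the air sac membrane was detached. Sterile 5 × 5 mm filter paper soaked with DMSO or compound (5 and 10 nmol/egg) was air-dried and placed on the CAM. Eggs were sealed and reincubated. Fat emulsion (20%) was injected into the CAM and vessels photographed. Three independent experiments.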

[14] = species on record: Gallus gallus; experiment: Antiangiogenic activity in chicken embryo chorioallantoic membrane model assessed as inhibition of new blood vessel formation at 5 nmol/egg after 48 hrs by microscopy; type: functional, tissue-based; in short: as §3
[15] = test system: HUVEC; experiment: Antiangiogenic activity against HUVEC assessed as inhibition of VEGF-induced branching and network formation at 25 umol/L after 5 hrs by microscopy; type: functional, cell-based; details: Homo sapiens
In short: (§4)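 Matrigel-coated wells gelled 37 °C 30 min. DMSO or compound (final 25 µmol/L) added for 30 min before plating. After 5 h, enclosed complete tubes counted in five random fields by microscopy. Triplicate experiments, means ± SEM.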

[16] = test system: HUVEC; experiment: Antiangiogenic activity against HUVEC assessed as inhibition of VEGF-induced tube formation at 25 umol/L after 5 hrs by microscopy; type: functional, cell-based; details: Homo sapiens; in short: as §4
[17] = test system: HUVEC; experiment: Antiangiogenic activity against HUVEC assessed as inhibition of VEGF-induced cell migration at 25 umol/L after 20 hrs by Boyden chamber assay; type: functional, cell-based; details: Homo sapiens
In short: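 Boyden chamber, 8.0 µm membrane. HUVECs at 80% confluence serum-starved 12 h in basal medium and suspended at 1 × 10⁶ cells/mL. Pre-treated 30 min at room temperature with DMSO or compound (final 25 µmol/L). After 20 h cells fixed, stained, and counted in five random fields. Triplicate experiments.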

[18] = test system: HuT78; experiment: Cytotoxicity against human HUT78 cells after 24 hrs by MTT assay; type: functional, cell-based; details: HuT78, 24 h
[19] = test system: K562; experiment: Cytotoxicity against human K562 cells after 24 hrs by MTT assay; type: functional, cell-based; details: K562, 24 h
[20] = test system: HL-60; experiment: Cytotoxicity against human HL60 cells after 24 hrs by MTT assay; type: functional, cell-based; details: HL-60, 24 h
[21] = Cytotoxicity against human SHG44 cells after 24 hrs by MTT assay; type: functional, cell-based; details: SHG-44, 24 h
[22] = test system: A-431; experiment: Cytotoxicity against human A431 cells after 24 hrs by MTT assay; type: functional, cell-based; details: A-431, 24 h
[23] = test system: A549; experiment: Cytotoxicity against human A549 cells after 24 hrs by MTT assay; type: functional, cell-based; details: A549, 24 h
[24] = test system: MKN-45; experiment: Cytotoxicity against human MKN45 cells after 24 hrs by MTT assay; type: functional, cell-based; details: MKN-45, 24 h
[25] = test system: HCT-116; experiment: Cytotoxicity against human HCT116 cells after 24 hrs by MTT assay; type: functional, cell-based; details: HCT-116, 24 h
[26] = test system: HepG2; experiment: Cytotoxicity against human HepG2 cells after 24 hrs by MTT assay; type: functional, cell-based; details: HepG2, 24 h
[27] = test system: MDA-MB-231; experiment: Cytotoxicity against human MDA-MB-231 cells after 24 hrs by MTT assay; type: functional, cell-based; details: MDA-MB-231, 24 h
[28] = test system: MDA-MB-435; experiment: Cytotoxicity against human MDA-MB-435 cells after 24 hrs by MTT assay; type: functional, cell-based; details: MDA-MB-435, 24 h
[29] = test system: BXPC-3; experiment: Cytotoxicity against human BxPC3 cells after 24 hrs by MTT assay; type: functional, cell-based; details: BXPC-3, 24 h
[30] = test system: PANC-1; experiment: Cytotoxicity against human PANC1 cells after 24 hrs by MTT assay; type: functional, cell-based; details: PANC-1, 24 h
[31] = test system: PBMC; experiment: Cytotoxicity against human PBMC after 24 hrs by MTT assay; type: cell-based
[32] = test system: HUVEC; experiment: Antiproliferative activity against HUVEC assessed as growth inhibition rate after 24 hrs by MTT assay; type: functional, cell-based; details: Homo sapiens; in short: as §1
[33] = test system: HUVEC; experiment: Antiangiogenic activity against HUVEC assessed as inhibition of VEGF-induced migration at 25 umol/L after 20 hrs by microscopy; details: Homo sapiens

`COc1cc2ccc(=O)oc2cc1OCCNC(C)C` showed an inhibition of growth at 100 µM [1] of 0.1% and an inhibition of growth at 10 µM [2] of 0.1%.
For `COc1cc2ccc(=O)oc2cc1OCC(O)CN1CCOCC1` (centres undefined), the inhibition of growth at 100 µM [1] was 0.1% and the inhibition of growth at 10 µM [2] was 0.4%.
For `COc1cc2ccc(=O)oc2cc1OCCCCl`, the inhibition of growth at 100 µM [1] was 9.4% and the inhibition of growth at 10 µM [2] was 0.1%.
`COc1cc2ccc(=O)oc2cc1OCCCl` gave an inhibition of growth at 100 µM [1] of 3.3% and an inhibition of growth at 10 µM [2] of 0.3%.
`COc1cc2ccc(=O)oc2cc1OCC(O)CN1CCN(C)CC1` (centres undefined) gave an inhibition of growth at 100 µM [1] of 3.4% and an inhibition of growth at 10 µM [2] of 0.1%.
With `COc1cc2ccc(=O)oc2cc1OCCBr` the inhibition of growth at 100 µM [1] was 5.6% and the inhibition of growth at 10 µM [2] was 4.9%.
In the case of `COc1cc2ccc(=O)oc2cc1OCC(=O)c1ccc(Cl)cc1`, the Activity [3] is reported as “inactive”, the Activity [4] is reported as “inactive” and the Activity [5] is reported as “inactive”. For the same molecule, the Activity [6] was “inactive”, the inhibition [7] was “inactive” and the inhibition [8] was “inactive”. The inhibition [9] was “Active”, the inhibition [10] was “Active” and the inhibition [11] was “inactive”. The inhibition [12] was “Active”, the inhibition [13] was “Active” and the inhibition [14] was “Active”. For the same molecule, the inhibition [15] was “Active”, the inhibition [16] was “Active” and the inhibition [17] was “Active”. For the same molecule, the IC50 [18] was 62.1 µM, the IC50 [19] was 52.5 µM and the IC50 [20] was 65.7 µM. The IC50 [21] was > 100 µM, the IC50 [22] was > 100 µM and the IC50 [23] was > 100 µM. The IC50 [24] was 99.2 µM, the IC50 [25] was 59.5 µM and the IC50 [26] was 56.3 µM. For the same molecule, the IC50 [27] was > 100 µM, the IC50 [28] was 92.4 µM and the IC50 [29] was > 100 µM. For the same molecule, the IC50 [30] was 19.8 µM, the IC50 [31] was > 100 µM and the IC50 [32] was 10 µM. For the same molecule, the inhibition of growth at 100 µM [1] was 83.8%, the inhibition of growth at 10 µM [2] was 62.6% and the inhibition [33] was “Active”.
`COc1cc2ccc(=O)oc2cc1OCC(=O)c1ccc(Cl)c(Cl)c1` gave an inhibition of growth at 100 µM [1] of 42.8% and an inhibition of growth at 10 µM [2] of 0%.
Molecule `CCN(CC)CCOc1cc2oc(=O)ccc2cc1OC` has an inhibition of growth at 100 µM [1] of 3.1% and an inhibition of growth at 10 µM [2] of 0.1%.
`COc1cc2ccc(=O)oc2cc1OCCN1CCOCC1` gave an inhibition of growth at 100 µM [1] of 1.9% and an inhibition of growth at 10 µM [2] of 0%.
With `COc1cc2ccc(=O)oc2cc1OCC1CO1` (centres undefined) the IC50 [32] was 5.3 µM, the inhibition of growth at 100 µM [1] was 95.5% and the inhibition of growth at 10 µM [2] was 62.2%.
For `COc1cc2ccc(=O)oc2cc1OCC(=O)c1ccccc1`, the IC50 [32] was 62.4 µM, the inhibition of growth at 100 µM [1] was 83.6% and the inhibition of growth at 10 µM [2] was 3.4%.
`COc1cc2ccc(=O)oc2cc1OCCN1CCCCC1` gave an inhibition of growth at 100 µM [1] of 6.1% and an inhibition of growth at 10 µM [2] of 0.1%.
